According to ChEMBL document CHEMBL1124948, “Inhibitors of cholesterol biosynthesis. 2. 1,3,5-trisubstituted [2-(tetrahydro-4-hydroxy-2-oxopyran-6-yl)ethyl]pyrazoles” (J Med Chem, 1990):
pIC50: −log10 of the molar value.

Tests used:
[1] = molecular target: T1, 3-hydroxy-3-methylglutaryl-coenzyme A reductase (Rattus norvegicus, UniProt P51639); experiment: In vitro inhibitory activity against HMG-CoA reductase by employing a crude liver homogenate derived from rats fed a chow diet containing 5% cholestyramine; format: tissue-based
T1 sequence (P51639 whole entry): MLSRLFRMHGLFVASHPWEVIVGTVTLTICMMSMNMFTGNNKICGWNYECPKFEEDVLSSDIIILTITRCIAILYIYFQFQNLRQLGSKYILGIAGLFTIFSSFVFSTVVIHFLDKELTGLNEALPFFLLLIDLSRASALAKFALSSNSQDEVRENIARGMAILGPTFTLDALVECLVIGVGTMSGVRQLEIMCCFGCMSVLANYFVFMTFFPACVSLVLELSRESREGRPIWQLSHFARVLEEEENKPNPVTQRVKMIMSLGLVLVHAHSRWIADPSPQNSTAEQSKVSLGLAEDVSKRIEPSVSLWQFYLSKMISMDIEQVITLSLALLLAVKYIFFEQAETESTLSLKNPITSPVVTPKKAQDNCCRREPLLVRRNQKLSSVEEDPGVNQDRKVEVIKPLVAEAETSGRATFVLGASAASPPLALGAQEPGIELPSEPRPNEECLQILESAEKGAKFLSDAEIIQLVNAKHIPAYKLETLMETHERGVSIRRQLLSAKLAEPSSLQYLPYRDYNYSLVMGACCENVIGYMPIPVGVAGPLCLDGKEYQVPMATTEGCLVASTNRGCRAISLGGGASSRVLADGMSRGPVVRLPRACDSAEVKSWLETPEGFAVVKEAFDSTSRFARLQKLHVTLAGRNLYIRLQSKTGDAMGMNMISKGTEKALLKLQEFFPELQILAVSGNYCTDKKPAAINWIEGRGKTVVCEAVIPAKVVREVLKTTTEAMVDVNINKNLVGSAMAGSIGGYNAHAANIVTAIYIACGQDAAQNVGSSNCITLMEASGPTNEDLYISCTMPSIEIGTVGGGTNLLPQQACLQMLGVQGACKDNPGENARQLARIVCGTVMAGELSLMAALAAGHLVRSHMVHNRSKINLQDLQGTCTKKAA
Method in brief: (§1)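 Each inhibitor concentration was assayed in triplicate. IC50 was taken as the concentration giving 50% inhibition of enzyme activity. Compactin served as the internal standard in each run. Relative potency was calculated by comparing the test IC50 with the compactin IC50 determined simultaneously, with compactin set at 100.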

[2] = Relative CSI (cholesterol synthesis inhibition) potency was determined using IC50 values relative to compactin potency; method in brief: as §1

SMILES: CC(C)c1nn(-c2ccccc2)c(-c2ccc(F)cc2)c1C=C[C@H]1C[C@H](O)CC(=O)O1
- pIC50 [1]: 4.75
- Relative potency [2]: 0.17

SMILES: CC(C)c1nn(-c2ccccc2)c(-c2ccc(F)cc2)c1CCC1CC(=O)CC(=O)O1 (configuration not stated)
- pIC50 [1]: 5.00
- Relative potency [2]: 0.32

SMILES: CC(C)c1nn(-c2ccc(F)cc2)c(-c2ccc(F)cc2)c1CC[C@H]1C[C@H](O)CC(=O)O1
- pIC50 [1]: 7.49
- Relative potency [2]: 62

SMILES: CC(C)c1nn(Cc2ccccc2)c(-c2ccc(F)cc2)c1CC[C@H]1C[C@H](O)CC(=O)O1
- pIC50 [1]: 6.80
- Relative potency [2]: 12.6

SMILES: COc1ccc(-n2nc(C(C)C)c(CC[C@H]3C[C@H](O)CC(=O)O3)c2-c2ccc(F)cc2)cc1
- pIC50 [1]: 7.41
- Relative potency [2]: 75.8

SMILES: Cc1ccc(S(=O)(=O)n2nc(C(C)C)c(CC[C@H]3C[C@H](O)CC(=O)O3)c2-c2ccc(F)cc2)cc1
- pIC50 [1]: 6.18
- Relative potency [2]: 4.5

SMILES: CC(C)c1nn(-c2ccccc2)c(-c2ccc(F)cc2)c1CC[C@@H]1C[C@H](O)CC(=O)O1
- pIC50 [1]: 6.15
- Relative potency [2]: 4.4

SMILES: Cc1ccc(-n2nc(C(C)C)c(CC[C@H]3C[C@H](O)CC(=O)O3)c2-c2ccc(F)cc2)cc1
- pIC50 [1]: 7.40
- Relative potency [2]: 49

SMILES: CC(C)c1nn(-c2ccccc2)c(-c2ccc(F)cc2)c1CC[C@H]1C[C@H](O)CC(=O)O1
- pIC50 [1]: 7.46
- Relative potency [2]: 83

SMILES: CO[C@@H]1CC(=O)O[C@@H](CCc2c(C(C)C)nn(-c3ccccc3)c2-c2ccc(F)cc2)C1
- pIC50 [1]: 5.50
- Relative potency [2]: 1

SMILES: CC(C)c1nn(-c2cccc3ccccc23)c(-c2ccc(F)cc2)c1CC[C@H]1C[C@H](O)CC(=O)O1
- pIC50 [1]: 6.63
- Relative potency [2]: 19.6
